From ChEMBL document CHEMBL4004837, “Synthesis and Characterization of Urofuranoic Acids: In Vivo Metabolism of 2-(2-Carboxyethyl)-4-methyl-5-propylfuran-3-carboxylic Acid (CMPF) and Effects on in Vitro Insulin Secretion” (J Med Chem, 2017) come the findings set out here.

Series [1] in a line: Half life in mouse at 3 mg/kg, iv. It counts as ADME, organism-based. To be noted: in vivo. In outline:
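Mouse pharmacokinetics after single intravenous CMPF dosing at 1 or 3 mg/kg. Plasma exposure was followed over time to derive AUC, C0, terminal half-life, clearance and volume of distribution.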

Series [2] concerns Plasma. Description: Drug metabolism in CD1 mouse plasma assessed as oxidative metabolites formation at 6 mg/kg, ip dosed once daily for 3 days followed by dosing of 1:1 mixtures of 2-(2-Carboxyethyl)-4-methyl-5-propyl-(3-13C-furan)-3-13Ccarboxylateand test compound on day 4 and 5 measured 1 hr post dose on day 5 by HPLC-MS analysis. The format is ADME, organism-based. To be noted: in vivo. The gist of the method:
(§1)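 CMPF given 6 mg/kg i.p. once daily for three days. On days four and five, 1:1 mixtures of stable-isotope-labelled and unlabelled CMPF were dosed. Mice were killed 1 h after the day-five dose. Plasma, adipose, muscle and liver were collected and analysed by HPLC-MS (MS/MS for product ions). Metabolites were identified by their distinctive isotope patterns from the labelled/unlabelled mixture.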

The subject of series [3] is Liver. Description: Drug metabolism in CD1 mouse liver assessed as loss of C2 carboxyl during fragmentation at 6 mg/kg, ip dosed once daily for 3 days followed by dosing of 1:1 mixtures of 2-(2-(Carboxy-13C)ethyl)-4-methyl-5-propylfuran-3-carboxylic-2-13C Acid and test compound on day 4 and 5 measured 1 hr post dose on day 5 by HPLC-MS analysis. It counts as ADME, organism-based. To be noted: in vivo. The gist of the method: (§2)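 Mice received CMPF 6 mg/kg intraperitoneally for three days, then 1:1 labeled/unlabeled CMPF mixtures on days four and five. On day five they were euthanized 1 h post-dose, and plasma, adipose, muscle and liver were collected. Samples were analysed by HPLC-MS, with MS/MS of product ions. Metabolites were identified by the distinctive isotope patterns from the 1:1 label mixture.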

The nature of series [4]: Drug metabolism in CD1 mouse adipose assessed as loss of C2 carboxyl during fragmentation at 6 mg/kg, ip dosed once daily for 3 days followed by dosing of 1:1 mixtures of 2-(2-(Carboxy-13C)ethyl)-4-methyl-5-propylfuran-3-carboxylic-2-13C Acid and test compound on day 4 and 5 measured 1 hr post dose on day 5 by HPLC-MS analysis. It counts as ADME, organism-based, Adipose tissue. To be noted: in vivo. In outline:
as §2

The nature of series [5]: Clearance in mouse at 3 mg/kg, iv. To be noted: in vivo. The format is ADME, organism-based.
The target of the next series is CYP3A4 (Homo sapiens, UniProt P08684). Description: Inhibition of human microsomal CYP3A4 at 10 uM after 3 mins by single quad LC/MS analysis. The format is ADME. To be noted: microsomes.
CYP3A4, sequence (P08684 whole entry): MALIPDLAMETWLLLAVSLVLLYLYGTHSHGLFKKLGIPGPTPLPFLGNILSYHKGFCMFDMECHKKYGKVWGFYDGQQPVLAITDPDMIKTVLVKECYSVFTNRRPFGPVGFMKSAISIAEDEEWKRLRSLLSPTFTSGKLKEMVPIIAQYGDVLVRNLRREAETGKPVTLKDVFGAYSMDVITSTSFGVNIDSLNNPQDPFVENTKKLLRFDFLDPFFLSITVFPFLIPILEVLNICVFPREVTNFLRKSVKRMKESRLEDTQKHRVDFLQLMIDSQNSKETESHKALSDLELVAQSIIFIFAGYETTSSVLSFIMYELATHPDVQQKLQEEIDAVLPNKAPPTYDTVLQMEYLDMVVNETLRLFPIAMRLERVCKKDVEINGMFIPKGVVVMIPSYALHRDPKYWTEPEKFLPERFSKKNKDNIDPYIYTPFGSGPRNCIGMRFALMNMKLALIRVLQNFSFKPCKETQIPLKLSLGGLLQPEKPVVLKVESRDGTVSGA
Series [6] in a line: Drug metabolism in CD1 mouse muscle assessed as glycerol conjugate formation at 6 mg/kg, ip dosed once daily for 3 days followed by dosing of 1:1 mixtures of 2-(2-Carboxyethyl)-4-methyl-5-(1-propyl-1-13C)furan-3-carboxylic Acid and test compound on day 4 and 5 measured 1 hr post dose on day 5 by HPLC-MS analysis. The conditions noted are these: in vivo. It counts as ADME, organism-based, Muscle tissue. In outline: as §2

Series [7] in a line: Drug excretion in human urine assessed as CMPF formation. The format is ADME.
Another series relates to Hepatocyte. Description: Cytotoxicity against mouse primary hepatocytes assessed as fold change in capase3/7 activity by Caspase-Glo 3/7 assay relative to DMSO. The format is cell-based.
In another series the target is CYP2D6 (Homo sapiens, UniProt P10635). Description: Inhibition of human microsomal CYP2D6 at 10 uM after 3 mins by single quad LC/MS analysis. It counts as ADME. The conditions noted are these: microsomes.
CYP2D6, sequence (P10635 whole entry): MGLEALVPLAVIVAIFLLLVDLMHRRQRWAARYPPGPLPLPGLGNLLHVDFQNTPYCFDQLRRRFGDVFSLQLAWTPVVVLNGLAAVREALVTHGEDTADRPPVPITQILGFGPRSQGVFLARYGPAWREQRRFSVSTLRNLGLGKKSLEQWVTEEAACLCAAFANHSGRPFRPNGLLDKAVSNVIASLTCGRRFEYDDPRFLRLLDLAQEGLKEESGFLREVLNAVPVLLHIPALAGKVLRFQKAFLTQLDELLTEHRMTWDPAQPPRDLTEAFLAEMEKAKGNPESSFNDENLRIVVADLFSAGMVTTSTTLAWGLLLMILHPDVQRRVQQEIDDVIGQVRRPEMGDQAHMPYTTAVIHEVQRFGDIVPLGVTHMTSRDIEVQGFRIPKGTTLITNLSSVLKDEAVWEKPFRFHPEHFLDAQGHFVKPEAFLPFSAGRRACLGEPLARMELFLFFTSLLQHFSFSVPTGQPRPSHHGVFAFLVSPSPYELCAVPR
The test system of series [8] is Liver. Description: Drug metabolism in CD1 mouse liver assessed as monoacylglycerol conjugate formation at 6 mg/kg, ip dosed once daily for 3 days followed by dosing of 1:1 mixtures of 2-(2-(Carboxy-13C)ethyl)-4-methyl-5-propylfuran-3-carboxylic-2-13C Acid and test compound on day 4 and 5 measured 1 hr post dose on day 5 by HPLC-MS analysis. The format is ADME, organism-based. To be noted: in vivo. The gist of the method: as §2

The subject of series [9] is Liver. Description: Drug metabolism in CD1 mouse liver assessed as loss of C2 carboxyl during fragmentation at 6 mg/kg, ip dosed once daily for 3 days followed by dosing of 1:1 mixtures of 2-(2-Carboxyethyl)-4-methyl-5-propyl-(3-13C-furan)-3-13Ccarboxylate and test compound on day 4 and 5 measured 1 hr post dose on day 5 by HPLC-MS analysis. It counts as ADME, organism-based. The conditions noted are these: in vivo. In outline: as §2

Series [10] in a line: Drug metabolism in CD1 mouse muscle assessed as loss of C2 carboxyl during fragmentation at 6 mg/kg, ip dosed once daily for 3 days followed by dosing of 1:1 mixtures of 2-(2-Carboxyethyl)-4-methyl-5-propyl-(3-13C-furan)-3-13Ccarboxylate and test compound on day 4 and 5 measured 1 hr post dose on day 5 by HPLC-MS analysis. It counts as ADME, organism-based, Muscle tissue. The conditions noted are these: in vivo. In outline:
as §2

Series [11] can be described thus: Drug metabolism in CD1 mouse adipose assessed as glycerol conjugate formation at 6 mg/kg, ip dosed once daily for 3 days followed by dosing of 1:1 mixtures of 2-(2-(Carboxy-13C)ethyl)-4-methyl-5-propylfuran-3-carboxylic-2-13C Acid and test compound on day 4 and 5 measured 1 hr post dose on day 5 by HPLC-MS analysis. The format is ADME, organism-based, Adipose tissue. To be noted: in vivo. In outline: as §2

A short description of series [12]: Drug metabolism in CD1 mouse muscle assessed as monoacylglycerol conjugate formation at 6 mg/kg, ip dosed once daily for 3 days followed by dosing of 1:1 mixtures of 2-(2-Carboxyethyl)-4-methyl-5-(1-propyl-1-13C)furan-3-carboxylic Acid and test compound on day 4 and 5 measured 1 hr post dose on day 5 by HPLC-MS analysis. It counts as ADME, organism-based, Muscle tissue. To be noted: in vivo. The gist of the method:
as §2

Series [13] is described as follows: Drug metabolism in CD1 mouse adipose assessed as diacylglycerol conjugate formation at 6 mg/kg, ip dosed once daily for 3 days followed by dosing of 1:1 mixtures of 2-(2-(Carboxy-13C)ethyl)-4-methyl-5-propylfuran-3-carboxylic-2-13C Acid and test compound on day 4 and 5 measured 1 hr post dose on day 5 by HPLC-MS analysis. It counts as ADME, organism-based, Adipose tissue. The conditions noted are these: in vivo. The gist of the method: as §2

Series [14] deals with Plasma. Description: Drug metabolism in CD1 mouse plasma assessed as glucuronide conjugate formation at 6 mg/kg, ip dosed once daily for 3 days followed by dosing of 1:1 mixtures of 2-(2-Carboxyethyl)-4-methyl-5-propyl-(3-13C-furan)-3-13Ccarboxylate and test compound on day 4 and 5 measured 1 hr post dose on day 5 by HPLC-MS analysis. It counts as ADME, organism-based. The conditions noted are these: in vivo. In outline:
as §1

Series [15] has as its system Plasma. Description: Plasma concentration in human. It counts as ADME, cell-free.
Series [16] has as its system Plasma. Description: Drug metabolism in CD1 mouse plasma assessed as glucuronide conjugate formation at 6 mg/kg, ip dosed once daily for 3 days followed by dosing of 1:1 mixtures of 2-(2-(Carboxy-13C)ethyl)-4-methyl-5-propylfuran-3-carboxylic-2-13C Acid and test compound on day 4 and 5 measured 1 hr post dose on day 5 by HPLC-MS analysis. The format is ADME, organism-based. To be noted: in vivo. In outline: as §1

Series [17] deals with Liver. Description: Drug metabolism in CD1 mouse liver assessed as diacylglycerol conjugate formation at 6 mg/kg, ip dosed once daily for 3 days followed by dosing of 1:1 mixtures of 2-(2-Carboxyethyl)-4-methyl-5-propyl-(3-13C-furan)-3-13Ccarboxylateand test compound on day 4 and 5 measured 1 hr post dose on day 5 by HPLC-MS analysis. The format is ADME, organism-based. The conditions noted are these: in vivo. In outline: as §2

For series [18], the system named is Plasma. Description: Drug metabolism in CD1 mouse plasma assessed as oxidative metabolites formation at 6 mg/kg, ip dosed once daily for 3 days followed by dosing of 1:1 mixtures of 2-(2-(Carboxy-13C)ethyl)-4-methyl-5-propylfuran-3-carboxylic-2-13C Acid and test compound on day 4 and 5 measured 1 hr post dose on day 5 by HPLC-MS analysis. It counts as ADME, organism-based. To be noted: in vivo. In outline: as §1

Series [19] can be described thus: Drug metabolism in CD1 mouse adipose assessed as oxidative metabolites formation at 6 mg/kg, ip dosed once daily for 3 days followed by dosing of 1:1 mixtures of 2-(2-(Carboxy-13C)ethyl)-4-methyl-5-propylfuran-3-carboxylic-2-13C Acid and test compound on day 4 and 5 measured 1 hr post dose on day 5 by HPLC-MS analysis. The conditions noted are these: in vivo. The format is ADME, organism-based, Adipose tissue. In outline:
as §2

Consider `CCCc1oc(CCC(=O)O)c(C(=O)O)c1C`, for which, in series [1], the half-life was 3.27 h. Further, the Drug metabolism result in the series on Plasma [2] is recorded as “Metabolite_Notdetected”; in the series on Liver [3] it was “Metabolite_Detected”; in [4], “Metabolite_Detected”; in [6] it was “Metabolite_Notdetected”; with Liver [8], “Metabolite_Notdetected”; in the series on Liver [9] it was “Metabolite_Detected”. Further, the Drug metabolism entry in series [10] was “Metabolite_Detected”; in [11], “Metabolite_Notdetected”; in series [12] it was “Metabolite_Notdetected”; in series [13], “Metabolite_Notdetected”; in the series with Plasma [14] it was “Metabolite_Detected”; in the series with Plasma [16], “Metabolite_Detected”. Besides, the Drug metabolism result (with Liver [17]; in the series on Plasma [18]; in series [19]) was “Metabolite_Notdetected” each time. In series [5], this compound registered a clearance of 0.85 mL/min/kg. Moreover, the inhibition at 0.05 h, 10 µM at CYP3A4 and at CYP2D6 was 0% each time. The Drug excretion in series [7] was 1 to 5 mg/day. Besides, in the series on Hepatocyte, the fold change (FC) fell in the range of 0.7 to 0.8. The compound further had a concentration in the series on Plasma [15] of 20 to 40 µM.

One may read the half-life as the time in which the quantity being followed falls by half. Lower therefore signals rapid decline. Broadly, the clearance is the rate of elimination divided by the concentration. The term inhibition denotes the change of the read-out against control, counted positive when it falls. Low values mean a weak effect, high ones a strong effect.
